In article PMC6620733 (Biochemistry, 2019):
Read-outs that look alike come from different tables or passages of the source.

Legend:
[1] = molecular target: Munc13-1 C1 W22A mutant (Rattus norvegicus, UniProt Q62768, W588A); assay: In vitro [3H]PDBu binding assay, Munc13-1 C1 domain W22A; settings: for decrease in affinity of W588A (W22A) mutant C1 domain versus WT: 100% PS
[2] = molecular target: Munc13-1 C1 domain WT (Rattus norvegicus, UniProt Q62768); assay: In vitro [3H]PDBu binding assay, isolated Munc13-1 C1 domain; settings: for Kd: read-out: Kd for PDBu; for affinity better than that of PDBu: isolated C1 domain
[3] = molecular target: T1, full-length Munc13-1 (Rattus norvegicus, UniProt Q62768); assay: In vitro [3H]PDBu binding assay, full-length Munc13-1
[4] = molecular target: T1, full-length Munc13-1; format: cell-based
How it was run: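 Living HT22 cells (passages 2–16) are transfected with GFP-tagged full-length Munc13-1 (X-tremeGENE HP), then transferred after 24 h into phenol red-free DMEM with 1% FBS. Test compound at 10, 100 or 1000 nM is added at time zero. Confocal imaging every 30 s (488 nm excitation, 500–530 nm emission). Plasma membrane/cytoplasm mean intensity ratio is normalized to time zero. 5–9 cells per concentration, three independent experiments; saturated cells excluded.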

[5] = molecular target: Munc13-1^H567K (Rattus norvegicus, UniProt Q62768, H567K); format: cell-based; settings: HT22 cells, 0–2 μM, 5 min
How it was run: (§1)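 Fixed-cell confocal: HT22 cells in DMEM with 10% FBS and 2 mM glutamine are seeded on coverslips 24 h before transfection. At 70–80% confluence they are transfected (Lipofectamine 3000) with GFP-tagged mutant Munc13-1 plasmid in antibiotic-free medium. Treatment with test compound or PMA at 0.1–2 μM, then fixation in 4% PFA for 10 min and imaging at 63×. Ratio of mean membrane (outer 300 nm) to whole-cell GFP intensity.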

[6] = molecular target: T2, Munc13-1 (Rattus norvegicus, UniProt Q62768); format: cell-based; settings: HT22 cells, 0–2 μM, 5 min, confocal
How it was run: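 HT22 cells are seeded on coverslips at 6 × 10^4/well and, at 70–80% confluency, transfected with Munc13-1-GFP (Lipofectamine, antibiotic-free DMEM). They are exposed to 0.1–2 μM test compound for 5 min, then fixed in 4% PFA for 10 min and imaged by confocal at 63×. Read-out is the ratio of mean membrane intensity (outer 300 nm) to whole-cell intensity. Statistics use two-way ANOVA with Tukey.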

[7] = molecular target: T3, bMunc13-2 (Rattus norvegicus, UniProt Q62769); format: cell-based; settings: HT22 cells, immunoblotting (1 μM) and confocal microscopy (0–2 μM), 5 min
How it was run: (§2)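 Transfected HT22 cells (DMEM, 10% FBS, 70–80% confluent, Lipofectamine, antibiotic-free medium) express GFP-Munc13-1 or GFP-bMunc13-2 and are treated with 1 μM test compound. A kit separates the fractions: cytosolic buffer spin at 500g, 5 min; pellet in membrane buffer, 4 °C, 10 min, then 3000g, 5 min. 40 μg protein is run on 4–15% SDS–PAGE (membrane samples unheated). Probes are anti-GFP 1:500, Na,K-ATPase and β-actin 1:2000, with infrared detection.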

[8] = molecular target: T2, Munc13-1; assay: Cell fractionation and Western blot of HT22 cells expressing GFP-tagged Munc13-1; format: cell-based; settings: 1 μM, 5 min, cell fractionation and immunoblot
How it was run: as §2

[9] = molecular target: T3, bMunc13-2; assay: Translocation of GFP-tagged bMunc13-2 in living HT22 cells; format: cell-based; settings: living HT22 cells, 10, 100, 1000 nM, 0–15 min
How it was run: (§3)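 GFP-tagged bMunc13-2 or ubMunc13-2 is expressed in living HT22 cells (passages 2–16, X-tremeGENE HP transfection). Imaging is in phenol red-free DMEM with 1% FBS, 24 h post-transfection. Test compound at 10, 100 or 1000 nM is added at time zero, with confocal frames every 30 s (488/500–530 nm). Plasma membrane/cytoplasm ratio is normalized to time zero. bMunc13-2: 3–6 cells per concentration; ubMunc13-2: 5–9 cells; three independent experiments.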

[10] = molecular target: Munc13-1^W588A (Rattus norvegicus, UniProt Q62768, W588A); format: cell-based; settings: HT22 cells, 1 μM, 5 min
How it was run: as §1

[11] = molecular target: Munc13-1 C1 domain (Rattus norvegicus, UniProt Q62768); format: cell-based; settings: living HT22 cells, 1 μM
How it was run: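 Live-cell imaging, C1 domain: HT22 cells (passages 2–16; high-glucose DMEM, 10% FBS, 2 mM L-glutamine) are transfected with GFP-tagged Munc13-1 C1 domain (X-tremeGENE HP). After 24 h they are moved to phenol red-free DMEM with 1% FBS. Test compound 1 μM is added at time zero, with confocal images every 30 s (488 nm excitation, 500–530 nm emission). Cytoplasm/nucleus intensity ratio is normalized to time zero. 11–16 cells per treatment, three independent experiments; saturated cells excluded.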

[12] = molecular target: ubMunc13-2 (Rattus norvegicus, UniProt Q62769); assay: Translocation of GFP-tagged ubMunc13-2 in living HT22 cells; format: cell-based; settings: living HT22 cells, 10, 100, 1000 nM, 0–15 min
How it was run: as §3

[13] = system: endogenous Munc13-1 in primary hippocampal neurons; assay: Expression of endogenous Munc13-1 in primary hippocampal neurons; format: cell-based; settings: mouse primary hippocampal neurons, 0.1 or 0.5 μM, 24 h
How it was run: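 Hippocampi come from E18 mouse pups and are dissociated with trypsin/EDTA (20 min, 37 °C). Cells are plated at 8 × 10^4/well on poly-D-lysine coverslips in B-27 medium, and 7–8-day cultures are treated with 0.1 or 0.5 μM for 24 h. Cells are fixed in 4% PFA for 15 min and stained overnight at 4 °C with anti-Munc13-1 1:500, Tuj1 1:1000 and DAPI. Cytosolic Munc13-1 is measured by confocal in 3 wells × 3 cells per group.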

[14] = system: endogenous Munc13-1 in HT22 cells; assay: Expression of endogenous Munc13-1 in differentiated HT22 cells; format: cell-based, mouse; settings: 24 h
How it was run: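 Endogenous protein by Western blot: HT22 cells are differentiated in NeuroBasal medium with […], cAMP, L-glutamine and antibiotics. At 48–72 h after day 0, test compound is added at 0.1 or 0.5 μM for 24 h. Lysis in modified RIPA with protease/phosphatase inhibitors, sonication, 14000g 30 min at 4 °C. 7.5–10% SDS–PAGE, nitrocellulose, 2.5% BSA block. Anti-Munc13-1 1:500 and β-actin 1:5000, HRP secondary, ECL. Densitometric Munc13-1:β-actin ratio.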

[15] = molecular target: PKCδ (Homo sapiens, UniProt Q05655); assay: Translocation of GFP-tagged PKCδ in living HT22 cells; format: cell-based
How it was run: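 For PKCδ, living HT22 cells (passages 2–16) transiently express GFP-tagged PKCδ (X-tremeGENE HP). After 24 h, medium is changed to phenol red-free DMEM with 1% FBS. Test compound at 10, 100 or 1000 nM is added at time zero, with confocal imaging every 30 s (488 nm excitation, 500–530 nm emission). Nuclear membrane/cytoplasm intensity ratio is normalized to time zero. 4–7 cells per concentration, three independent experiments.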

[16] = read-out: Kd for PDBu, 100:0 PS/PC

T3 sequence (Q62769 1-1985 isoform Q62769-2): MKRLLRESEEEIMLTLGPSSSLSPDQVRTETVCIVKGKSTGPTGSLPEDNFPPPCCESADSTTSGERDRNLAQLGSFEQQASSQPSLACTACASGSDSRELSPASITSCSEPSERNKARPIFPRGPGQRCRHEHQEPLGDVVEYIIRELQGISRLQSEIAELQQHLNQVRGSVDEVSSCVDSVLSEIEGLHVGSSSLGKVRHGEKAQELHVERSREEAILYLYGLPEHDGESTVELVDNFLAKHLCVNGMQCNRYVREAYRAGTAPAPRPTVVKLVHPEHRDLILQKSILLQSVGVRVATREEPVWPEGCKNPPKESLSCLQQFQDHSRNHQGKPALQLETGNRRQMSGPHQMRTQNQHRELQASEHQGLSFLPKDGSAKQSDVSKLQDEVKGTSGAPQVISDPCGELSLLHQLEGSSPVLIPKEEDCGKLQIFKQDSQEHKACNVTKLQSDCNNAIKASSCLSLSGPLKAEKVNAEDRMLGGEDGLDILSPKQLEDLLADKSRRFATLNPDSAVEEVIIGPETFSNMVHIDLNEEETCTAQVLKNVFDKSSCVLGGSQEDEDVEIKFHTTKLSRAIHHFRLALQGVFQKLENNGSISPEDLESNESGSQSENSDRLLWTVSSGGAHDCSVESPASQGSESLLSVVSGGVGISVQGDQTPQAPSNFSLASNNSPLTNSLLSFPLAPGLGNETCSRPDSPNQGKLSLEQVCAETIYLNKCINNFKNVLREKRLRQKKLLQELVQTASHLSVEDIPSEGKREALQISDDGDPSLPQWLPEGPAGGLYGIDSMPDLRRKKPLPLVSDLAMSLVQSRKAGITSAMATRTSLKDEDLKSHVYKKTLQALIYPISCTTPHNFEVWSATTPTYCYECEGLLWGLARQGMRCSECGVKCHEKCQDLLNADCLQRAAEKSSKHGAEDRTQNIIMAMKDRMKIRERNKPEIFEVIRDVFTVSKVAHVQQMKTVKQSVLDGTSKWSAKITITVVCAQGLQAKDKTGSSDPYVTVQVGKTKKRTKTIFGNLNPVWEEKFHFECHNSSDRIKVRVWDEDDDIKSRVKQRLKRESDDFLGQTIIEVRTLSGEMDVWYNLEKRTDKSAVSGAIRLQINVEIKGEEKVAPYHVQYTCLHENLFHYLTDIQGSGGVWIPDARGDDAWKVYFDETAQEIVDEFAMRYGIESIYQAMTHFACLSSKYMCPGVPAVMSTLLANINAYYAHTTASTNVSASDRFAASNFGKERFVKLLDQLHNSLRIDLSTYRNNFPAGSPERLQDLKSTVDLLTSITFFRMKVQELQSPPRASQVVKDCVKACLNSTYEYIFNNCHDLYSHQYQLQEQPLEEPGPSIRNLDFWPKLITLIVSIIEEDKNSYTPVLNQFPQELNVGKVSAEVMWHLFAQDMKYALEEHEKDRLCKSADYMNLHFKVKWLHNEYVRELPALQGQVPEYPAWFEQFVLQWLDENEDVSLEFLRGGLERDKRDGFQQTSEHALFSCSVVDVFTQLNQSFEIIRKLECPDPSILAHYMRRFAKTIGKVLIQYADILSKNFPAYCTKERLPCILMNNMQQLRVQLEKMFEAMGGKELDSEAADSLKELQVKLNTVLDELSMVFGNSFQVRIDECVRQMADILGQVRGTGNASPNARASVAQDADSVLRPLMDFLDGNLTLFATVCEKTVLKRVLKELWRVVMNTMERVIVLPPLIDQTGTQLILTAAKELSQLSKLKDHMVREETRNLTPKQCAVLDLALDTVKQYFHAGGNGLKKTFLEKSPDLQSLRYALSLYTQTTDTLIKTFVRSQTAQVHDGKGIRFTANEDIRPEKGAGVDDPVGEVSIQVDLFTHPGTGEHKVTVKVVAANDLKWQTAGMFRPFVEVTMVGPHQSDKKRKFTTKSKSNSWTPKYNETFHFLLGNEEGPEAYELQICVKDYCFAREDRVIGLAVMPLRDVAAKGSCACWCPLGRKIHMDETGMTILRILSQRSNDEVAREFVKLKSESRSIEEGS
Chain of PKCδ (Q05655 whole entry): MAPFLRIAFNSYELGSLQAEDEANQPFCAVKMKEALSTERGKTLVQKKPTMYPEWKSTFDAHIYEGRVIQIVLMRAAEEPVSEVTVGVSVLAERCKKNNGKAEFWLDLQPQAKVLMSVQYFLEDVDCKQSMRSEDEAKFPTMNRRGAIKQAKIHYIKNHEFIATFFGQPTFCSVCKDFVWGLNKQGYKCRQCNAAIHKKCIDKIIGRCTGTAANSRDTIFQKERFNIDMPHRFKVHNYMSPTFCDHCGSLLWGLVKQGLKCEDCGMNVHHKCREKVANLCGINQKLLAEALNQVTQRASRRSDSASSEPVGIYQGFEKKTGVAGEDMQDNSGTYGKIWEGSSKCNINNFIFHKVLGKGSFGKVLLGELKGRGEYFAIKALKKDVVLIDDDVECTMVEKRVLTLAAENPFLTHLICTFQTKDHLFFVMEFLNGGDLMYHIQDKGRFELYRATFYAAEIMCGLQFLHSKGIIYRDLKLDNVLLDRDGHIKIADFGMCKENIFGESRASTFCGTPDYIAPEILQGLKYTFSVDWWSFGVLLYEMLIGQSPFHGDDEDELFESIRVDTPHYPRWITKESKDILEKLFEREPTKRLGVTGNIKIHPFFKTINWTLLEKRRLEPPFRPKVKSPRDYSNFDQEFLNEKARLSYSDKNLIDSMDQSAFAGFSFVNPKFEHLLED

Structure (SMILES): CCCC(=O)O[C@@H]1[C@@H](C)[C@@]2(O)[C@@H](C=C(CO)C[C@]3(O)C(=O)C(C)=C[C@@H]23)[C@@H]2C(C)(C)[C@]12OC(=O)CCC [PDBu, Phorbol 12,13-dibutyrate]
- decrease in affinity of W588A (W22A) mutant C1 domain versus WT [1]: 6.5 fold
- Kd [1, 16]: 0.809 ± 0.0081 µM
- Kd ([2]; 5:95 PS/PC): 0.082 ± 0.015 µM
- Kd ([2]; 20:80 PS/PC): 0.0695 ± 0.0048 µM
- Kd ([2]; 100:0 PS/PC): 0.124 ± 0.013 µM
- Ki ([2]; read-out: Ki for PDBu, PS/PC (20:80, w:w), assayed in parallel): 0.0695 ± 0.0048 µM
- Ki ([2]; read-out: Ki for PDBu, PS/PC (100:0)): 0.124 ± 0.013 µM
- Kd [3, 16]: 0.00709 ± 0.00053 µM
- Ki ([3]; read-out: Ki for PDBu, 100% PS, measured in parallel with bryostatin 1): 0.0071 ± 0.0005 µM
- effectiveness for inducing translocation relative to bryostatin 1 ([4]; living HT22 cells, 1 μM): modestly less effective than was bryostatin 1

Structure (SMILES): CCCCCCCCCCCCCC(=O)O[C@@H]1[C@@H](C)[C@@]2(O)[C@@H](C=C(CO)C[C@]3(O)C(=O)C(C)=C[C@@H]23)[C@@H]2C(C)(C)[C@]12OC(C)=O [PMA, phorbol 12-myristate 13-acetate]
- translocation (localization change) of Munc13-1 H567K [5]: no significant changes in localization
- translocation of Munc13-1 to the plasma membrane [6]: induced translocation of Munc13-1 to the plasma membrane
- translocation of GFP-tagged bMunc13-2 [7]: translocation similar to that of GFP-tagged Munc13-1
- transfer of Munc13-1 to membrane fraction [8]: caused Munc13-1 to transfer to the membrane fraction

Structure (SMILES): CCC/C=C/C=C/C(=O)O[C@H]1/C(=C/C(=O)OC)C[C@H]2C[C@H]([C@@H](C)O)OC(=O)C[C@H](O)C[C@@H]3C[C@H](OC(C)=O)C(C)(C)[C@](O)(C[C@@H]4C/C(=C/C(=O)OC)C[C@H](/C=C/C(C)(C)[C@]1(O)O2)O4)O3 [bryostatin 1]
- translocation (localization change) of Munc13-1 H567K [5]: no significant changes in localization
- translocation of Munc13-1 to the plasma membrane [6]: induced translocation of Munc13-1 to the plasma membrane
- translocation of bMunc13-2 [9]: clear translocation
- translocation of GFP-tagged bMunc13-2 [7]: translocation similar to that of GFP-tagged Munc13-1
- translocation of full-length Munc13-1 W588A [10]: translocation was lost
- translocation of GFP-C1 domain [11]: translocated within 5–20 min from the nucleus to internal membranes but not to the plasma membrane
- translocation of ubMunc13-2 [12]: clear translocation
- Ki [1]: 0.054 ± 0.012 µM
- decrease in affinity of W588A (W22A) mutant C1 domain versus WT [1]: 6.6 fold
- Ki ([2]; Ki for bryostatin 1, 5:95 PS/PC, 100 μg/mL lipid, 0.1 mM Ca2+, 100 nM [3H]PDBu): 0.0228 ± 0.0018 µM
- Ki ([2]; Ki for bryostatin 1, 20:80 PS/PC, 100 μg/mL lipid, 0.1 mM Ca2+, 100 nM [3H]PDBu): 0.0227 µM
- Ki ([2]; Ki for bryostatin 1, 100:0 PS/PC, 100 μg/mL lipid, 0.1 mM Ca2+, 100 nM [3H]PDBu): 0.00807 ± 0.0009 µM
- affinity better than that of PDBu ([2]; 100% PS): 15 fold
- affinity better than that of PDBu ([2]; lower PS concentrations): 3 fold
- Ki [3]: 0.00045 ± 4e-05 µM
- affinity better than that of PDBu ([3]; full-length Munc13-1, 100% PS): approximately 15 fold
- stimulation of translocation at 100 nM as fraction of that caused by 1000 nM ([4]; Munc13-1, 15 min value): 30%
- translocation of full-length Munc13-1 ([4]; living HT22 cells, 1 μM): translocated to the plasma membrane
- expression of endogenous Munc13-1 in cytosol [13]: significantly increased the level of expression of Munc13-1
- level of endogenous Munc13-1 staining ([14]; 0.1 and 0.5 μM, immunostaining): increased with both doses
- endogenous Munc13-1 levels by Western blot ([14]; 0.1 or 0.5 μM): increased
- transfer of Munc13-1 to membrane fraction [8]: caused Munc13-1 to transfer to the membrane fraction
- stimulation of translocation at 100 nM as fraction of that caused by 1000 nM ([15]; PKCδ, 15 min value): 63%
- translocation of PKCδ ([15]; living HT22 cells, 10, 100, 1000 nM, 0–15 min): induces translocation of PKCδ to the nuclear membrane and to internal membranes, rather than to the plasma membrane
